Drawing on ChEMBL document CHEMBL1122699, “A reappraisal of the effect upon thymidine kinase of thymidine derivatives carrying large groups at the 5'-position” (J Med Chem, 1984), this text covers Activity and inhibition for six compounds.

Assay [1] in a line: Thymidine kinase activity was measured by radio chemical assay method. In a few lines: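 Same L1210 ammonium sulfate enzyme fraction and mix: 5 µM [3H]TdR, 2 mM ATP, 1 mM MgCl2, 10% Me2SO, 45 mM Tris-HCl pH 7.8, 37 °C. Stopped by boiling. [3H]TMP bound to PEI-cellulose squares and counted. Run in parallel with the HPLC assay. Activity given as % of the control rate, mean of at least two experiments.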

Assay [2] in a line: Thymidine kinase activity was measured by nonradiochemical assay method + TdR (percentage of the control rate measured in the presence of 5 uM Tdr). In a few lines:
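Conditions match the radiochemical assay, but with 5 µM unlabeled TdR: 10 min at 37 °C, stopped by 20-fold dilution in ice-cold water. Nucleotides separated from nucleosides, freeze-dried, dephosphorylated overnight with alkaline phosphatase, then quantified as nucleosides by C18 HPLC (A254/A280). Expressed as % of the control rate with 5 µM TdR, mean of ≥2 experiments.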

Assay [3] is described as follows: Thymidine kinase activity was measured by nonradiochemical assay method - TdR (percentage of the control rate measured in the presence of 5 µM TdR).
In assay [4] the test system is L1210. In words: The compound was tested for inhibition of thymidine kinase using […] at concentration 50 uM in L1210 cells. It is filed as cell-based. The gist of the method: (§1)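 Enzyme: L1210 ascites cell sonicate (50 mM Tris-HCl pH 7.8, 150 mM KCl), 100000g supernatant precipitated at 30% ammonium sulfate saturation. Reaction mix: 5 µM [3H]TdR, 2 mM ATP, 1 mM MgCl2, 10% Me2SO, 45 mM Tris pH 7.8, compound added in Me2SO. Run 10 min at 37 °C, stopped by boiling. [3H]TMP captured on PEI-cellulose, eluted with HCl, counted. % inhibition given as mean ± SE of n determinations.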

Assay [5] relates to L1210. The assay can be described thus: The compound was tested for inhibition of thymidine kinase using […] at concentration 125 uM in L1210 cells. It is filed as cell-based. The gist of the method:
as §1

Assay [6] has as its system L1210. The assay can be described thus: The compound was tested for inhibition of thymidine kinase using […] at concentration 200 uM in L1210 cells. It is filed as cell-based. The gist of the method: as §1
In assay [7] the test system is L1210. In words: The compound was tested for inhibition of thymidine kinase using […] at concentration 250 uM in L1210 cells. It is filed as cell-based. The gist of the method:
as §1

A word on the inhibition: it is the percentage by which the read-out fell short of the control. The low end stands for a weak effect, the high end for a strong effect. Turning to `Cc1cn([C@H]2C[C@H](O)[C@@H](CN)O2)c(=O)[nH]c1=O`, the Activity in assay [1] came out at 26; in assay [2] it was 27; in assay [3], 0. Moreover, the inhibition in assay [4] amounted to 76%.

The compound `Cc1cn(C2CC(O)C(CNC(=O)COc3ccc(OCc4ccc([N+](=O)[O-])cc4)cc3)O2)c(=O)[nH]c1=O` (stereo not given) gave an inhibition in assay [5] of 1%.

Compound `Cc1cn([C@H]2C[C@H](O)[C@@H](COCCOc3ccc(OCc4ccccc4)cc3)O2)c(=O)[nH]c1=O` gave an inhibition in assay [6] of 14%.

Consider `Cc1cn(C2CC(O)C(CNC(=O)COc3ccc(OCc4ccccc4)cc3)O2)c(=O)[nH]c1=O` (stereo not given), for which the inhibition in assay [5] turned out to be 0%.

As for `Cc1cn([C@H]2C[C@H](O)[C@@H](COC(=O)COc3ccc(OCc4ccccc4)cc3)O2)c(=O)[nH]c1=O`, the Activity in assay [1] came to 65; in assay [2], 152; in assay [3], 118. The compound also gave an inhibition in assay [7] of 33%.

For the compound `Cc1cn([C@H]2C[C@H](O)[C@@H](COC(=O)COc3ccc(OCc4ccc([N+](=O)[O-])cc4)cc3)O2)c(=O)[nH]c1=O`, the Activity in assay [1] came to 62; in assay [2], 144; in assay [3], 110. The compound further came in with an inhibition in assay [6] of 35%.
